Results taken from ChEMBL document CHEMBL1140925, “Nuclear factor-kappaB mediated inhibition of cytokine production by imidazoline scaffolds” (J Med Chem, 2009).
Activity calls are given as the source filed them. The rule behind the calls is not given here.

Tests used:
Blood [1] = test: Antiinflammatory activity in human whole blood assessed as inhibition of IL-1-beta-induced IL6 production preincubated 2 hrs before addition of IL1-beta measured after 18 hrs by ELISA; type: functional, tissue-based
Method in brief: (§1)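 Human blood from donors with white count in the normal range, diluted 1:10 in RPMI-1640 with 10% FBS, penicillin and streptomycin. Aliquots were preincubated with vehicle (0.1% DMSO final) or compound at 10, 3, 1, 0.3 or 0.1 µM final for 2 h at 37 °C, 5% CO2. IL-1β (200 U/mL) was then added for 18 h, and plasma was collected and frozen. Cytokine was measured by ELISA.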

Blood [2] = test: Antiinflammatory activity in human whole blood assessed as inhibition of IL-1-beta-induced TNFalpha production preincubated 2 hrs before addition of IL1-beta measured after 18 hrs by ELISA; type: functional, tissue-based; method in brief: as §1
HeLa [3] = test: Induction of NF-kappaB-mediated transcription expressed in human HeLa cells at 20 uM by luciferase reporter gene assay; type: cell-based
Method in brief: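 Stably integrated NF-κB-luc HeLa cells, hygromycin-selected, were exposed to 20 µM imidazoline without TNF-α activation. Firefly luciferase was read after 8 h, and signal was normalized to the TNF-α activation control.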

[4] = (§2) Inhibition of TNF-alpha-induced NF-kappaB-mediated transcription expressed in human HeLa cells preincubated for 30 mins before addition of TNFalpha measured after 8 hrs by luciferase reporter gene assay; type: cell-based
Method in brief: (§3)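 HeLa/NF-κB-luc cells (5.0 × 10⁵ cells/mL) were grown 24 h, then switched to serum-free DMEM. They were pretreated 30 min at 37 °C with 0.05–20 µM imidazoline (1% DMSO vehicle), then stimulated with 25 ng/mL TNF-α for 8 h. Steady-Glo luminescence was normalized to TNF-α activation, and EC50 was taken from a variable-slope sigmoidal fit. Values are the mean of two independent experiments.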

HeLa [5] = test: as §2; type: cell-based; method in brief: as §3
HeLa [6] = test: Inhibition of TNF-alpha-induced NF-kappaB-mediated transcription expressed in human HeLa cells co-transfected with renilla luciferase-TK gene preincubated for 30 mins before TNFalpha challenge measured after 8 hrs by dual-glo luciferase reporter gene assay; type: cell-based
Method in brief: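 HeLa cells were transiently cotransfected (lipofectamine 2000, 5–6 h) with 6×κB pNF-κB-luc and the pRL-TK Renilla control, then grown 24 h. They were pretreated 30 min with 0.312–20 µM (1% DMSO vehicle), then stimulated with 25 ng/mL TNF-α for 8 h at 37 °C. Dual-Glo firefly signal was normalized to Renilla luminescence.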

Row | Compound | EC50 [4] [µM] | IC50 (Blood [1]) [nM] | IC50 (Blood [2]) [nM] | IC50 (Blood [1]; Homo sapiens, Blood) [nM] | IC50 (Blood [2]; Homo sapiens, Blood) [nM] | Activity (Blood [1]) | Activity (Blood [2]) | Activity (HeLa [3]) | Activity (HeLa [5]) | logEC50 (HeLa [5]) | logIC50 (Blood [2]) | logIC50 (Blood [1]) | logEC50 (HeLa [6])
1 | c1ccc(Cn2c(-c3ccccc3)nc(-c3ccccc3)c2-c2ccccc2)cc1 | 27.7 |  |  |  |  | Dose-dependent effect | Dose-dependent effect | inactive | Dose-dependent effect | 1.44 |  |  | 
2 | CCOC(=O)[C@]1(c2ccccc2)N=C(c2ccccc2)N(Cc2ccccc2)[C@@H]1c1ccccc1 [listing 2 of 2 here] |  |  |  |  |  | Dose-dependent effect | Dose-dependent effect | inactive | Dose-dependent effect | 0.209 |  |  | 
3 | OC[C@]1(c2ccccc2)N=C(c2ccccc2)N(Cc2ccccc2)[C@@H]1c1ccccc1 (racemic) | > 20 |  |  | > 20000 |  | Dose-dependent effect |  | inactive | Dose-dependent effect |  | 1.29 |  | 
4 | NC(=O)[C@]1(c2ccccc2)N=C(c2ccccc2)N(Cc2ccccc2)[C@@H]1c1ccccc1 (racemic) | 26.2 |  |  | 11900 | > 20000 | Dose-dependent effect |  | inactive | Dose-dependent effect | 1.55 | 1.668 | 1.08 | 
5 | CCOC(=O)[C@]1(c2ccccc2)N=C(c2ccccc2)N(Cc2ccccc2)[C@@H]1c1ccccc1 (racemic) |  |  |  |  |  | Dose-dependent effect | Dose-dependent effect | inactive | Dose-dependent effect | 0.4 |  |  | 0.67
6 | O=C(O)[C@]1(c2ccccc2)N=C(c2ccccc2)N(Cc2ccccc2)[C@@H]1c1ccccc1 (racemic; 1) [listing 2 of 2 here] |  |  |  |  |  | Dose-dependent effect | Dose-dependent effect | inactive | Dose-dependent effect |  |  |  | 
7 | O=C(O)[C@]1(c2ccccc2)N=C(c2ccccc2)N(Cc2ccccc2)[C@@H]1c1ccccc1 (racemic; 2) |  |  |  |  |  |  |  | inactive | inactive |  |  |  | 

Further lines, with some results ahead:

Row | EC50 [4] [µM] | IC50 (Blood [1]) [nM] | IC50 (Blood [2]) [nM] | IC50 (Blood [1]; Homo sapiens, Blood) [nM] | IC50 (Blood [2]; Homo sapiens, Blood) [nM] | Compound | Activity (Blood [1]) | Activity (Blood [2]) | Activity (HeLa [3]) | Activity (HeLa [5]) | logEC50 (HeLa [5]) | logIC50 (Blood [2]) | logIC50 (Blood [1]) | logEC50 (HeLa [6])
8 | 1.6 | 200 | 600 |  |  | CCOC(=O)[C@]1(c2ccccc2)N=C(c2ccccc2)N(Cc2ccccc2)[C@@H]1c1ccccc1 [listing 1 of 2 here] |  |  |  |  |  |  |  | 
9 | 2.9 |  |  | 583 | 700 | CCOC(=O)[C@@]1(c2ccccc2)N=C(c2ccccc2)N(Cc2ccccc2)[C@H]1c1ccccc1 | Dose-dependent effect | Dose-dependent effect | inactive | Dose-dependent effect | 0.469 |  |  | 
10 | 3.5 |  |  |  | 3200 | O=C(OCc1ccccc1)[C@]1(c2ccccc2)N=C(c2ccccc2)N(Cc2ccccc2)[C@@H]1c1ccccc1 (racemic) | Dose-dependent effect | Dose-dependent effect | inactive | Dose-dependent effect | 0.54 | 0.51 | 0.77 | 
11 | 4.59 |  |  | 2470 |  | c1ccc(CN2C(c3ccccc3)=N[C@H](c3ccccc3)[C@H]2c2ccccc2)cc1 (racemic) | Dose-dependent effect | Dose-dependent effect | inactive | Dose-dependent effect | 0.66 | 0.39 |  | 
12 | 11 |  |  | 2400 |  | c1ccc(CN2C(c3ccccc3)=N[C@@H](c3ccccc3)[C@H]2c2ccccc2)cc1 (racemic) | Dose-dependent effect | Dose-dependent effect | inactive | Dose-dependent effect | 1.04 | 0.38 |  | 
13 | 7.47 |  |  |  | 2790 | COC(=O)[C@]1(c2ccccc2)N=C(c2ccccc2)N(Cc2ccccc2)[C@@H]1c1ccccc1 (racemic) | Dose-dependent effect | Dose-dependent effect | inactive | Dose-dependent effect | 0.87 | 0.4761 | 0.446 | 
14 | 0.95 |  |  | > 20000 | > 20000 | O=C(O)[C@]1(c2ccccc2)N=C(c2ccccc2)N(Cc2ccccc2)[C@@H]1c1ccccc1 (racemic; 1) [listing 1 of 2 here] |  |  |  |  |  |  |  | 
